Laboratory results as given in ChEMBL document CHEMBL5661986, “Discovery of the SMYD3 Inhibitor BAY-6035 Using Thermal Shift Assay (TSA)-Based High-Throughput Screening” (SLAS Discov, 2021).
Values after ≈ are worked out from the molar mass of the structure shown. Active and inactive are the calls of the source. The rule behind the calls is not given here.

Tests used:
[1] = biological target: T1, Histone-lysine N-methyltransferase SMYD1 (Homo sapiens) (UniProt Q8NB12); test: Binding affinity to recombinant human SMYD1 expressed in Sf9 insect cells assessed as change in melting temperature at 120 uM by SYPRO Orange staining based thermal shift assay
T1 sequence (whole entry): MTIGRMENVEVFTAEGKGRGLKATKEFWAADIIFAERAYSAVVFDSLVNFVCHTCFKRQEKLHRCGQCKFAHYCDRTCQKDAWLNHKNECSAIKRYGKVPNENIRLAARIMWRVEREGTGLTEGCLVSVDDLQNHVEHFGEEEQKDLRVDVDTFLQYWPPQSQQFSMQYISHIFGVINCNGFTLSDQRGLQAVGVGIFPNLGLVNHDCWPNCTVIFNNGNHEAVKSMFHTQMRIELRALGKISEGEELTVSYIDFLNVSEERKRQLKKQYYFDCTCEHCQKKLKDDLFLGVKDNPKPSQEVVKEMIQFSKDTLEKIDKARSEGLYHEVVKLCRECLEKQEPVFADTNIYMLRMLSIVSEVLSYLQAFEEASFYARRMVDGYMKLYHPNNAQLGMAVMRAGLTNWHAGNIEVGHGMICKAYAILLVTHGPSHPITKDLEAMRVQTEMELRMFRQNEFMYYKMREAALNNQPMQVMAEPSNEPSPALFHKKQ
In short: (§1)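 SMYD1 (aa 2–490) or SMYD2 (aa 2–433), His-tagged from Sf9, Ni-NTA then gel filtration; melt at 1.4 µM protein, 8x SYPRO Orange in 20 mM Tris pH 8.0, 100 mM NaCl, 8.5% glycerol, 1.0 mM DTT; scan 25–80 °C at 0.1 °C/s; 4% DMSO control.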

[2] = biological target: T2, Histone-lysine N-methyltransferase SMYD3 (Homo sapiens) (UniProt Q9H7B4); test: Binding affinity to recombinant human SMYD3 expressed in Escherichia coli assessed as change in melting temperature at 10 to 200 uM by SYPRO Orange staining based thermal shift assay; details: dose 10-200 µM
T2 sequence (whole entry): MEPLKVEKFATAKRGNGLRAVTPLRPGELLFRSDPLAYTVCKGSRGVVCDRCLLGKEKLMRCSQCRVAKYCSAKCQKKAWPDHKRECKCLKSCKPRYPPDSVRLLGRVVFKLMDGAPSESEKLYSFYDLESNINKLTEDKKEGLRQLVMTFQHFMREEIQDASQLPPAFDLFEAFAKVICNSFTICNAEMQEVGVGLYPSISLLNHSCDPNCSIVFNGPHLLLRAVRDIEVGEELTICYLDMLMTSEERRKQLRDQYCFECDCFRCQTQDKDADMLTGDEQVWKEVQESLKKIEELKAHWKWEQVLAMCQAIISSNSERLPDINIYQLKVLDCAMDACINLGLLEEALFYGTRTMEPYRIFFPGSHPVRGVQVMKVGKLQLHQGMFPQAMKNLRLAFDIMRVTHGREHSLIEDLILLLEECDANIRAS
In short: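 Full-length untagged SMYD3 (aa 1–428, E. coli, His tag removed by TEV) at 1.5–2.0 µM with 5x SYPRO Orange in 20 mM Tris pH 7.0, 150 mM NaCl, 1.0 mM DTT; compound titration 10–200 µM; 4% DMSO control; melting scanned 25–80 °C at 0.1 °C/s; Tm shift read.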

[3] = biological target: T3, Histone-lysine N-methyltransferase SMYD3 (Homo sapiens, UniProt Q9H7B4); test: Binding affinity to recombinant human SMYD3 expressed in Escherichia coli assessed as catalytic inhibition using DYDNPIFEKFGKGGTYPRRYHVSYHGK-Biotin as substrate by scintillation proximity assay
T3 sequence (Q9H7B4 whole entry): T2 sequence (whole entry)

[4] = biological target: N-lysine methyltransferase SMYD2 (Homo sapiens) (UniProt Q9NRG4); test: Binding affinity to recombinant human SMYD2 expressed in Sf9 insect cells assessed as change in melting temperature at 120 uM by SYPRO Orange staining based thermal shift assay; in short: as §1
[5] = biological target: T2, Histone-lysine N-methyltransferase SMYD3 (Homo sapiens); details: dose 120.0 µM
[6] = Lipophilicity, log D of the compound at pH 7.5; type: physicochemical; details: buffer
[7] = Kinetic solubility of the compound at pH 6.5; type: physicochemical; details: buffer, read-out: Kinetic_solubility
[8] = test system: Histone-lysine N-methyltransferase SMYD3 (Homo sapiens), Q9H7B4 [UNDEFINED MUTATION]; test: Inhibition of SMYD3 catalytic inactive mutant co-expressed with HA-tagged MAP3K2 transfected in human HeLa cells assessed as reduction of MAP3K2-K260me3 level upto 10 uM incubated for 20 hrs by Western blotting analysis; type: cell-based
In short: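 After 4 h, compound or DMSO for 20 h. Lysates immunoblotted for MAP3K2-K260me3 (in-house antibody), HA, SMYD3 and MAP3K2 with infrared secondaries. K260me3 signal normalized to HA; three technical replicates, mean ± SEM, nonlinear fit.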

[9] = Dissociation constant, pKa of compound; type: physicochemical

Sequence of N-lysine methyltransferase SMYD2 (Homo sapiens) (Q9NRG4 whole entry): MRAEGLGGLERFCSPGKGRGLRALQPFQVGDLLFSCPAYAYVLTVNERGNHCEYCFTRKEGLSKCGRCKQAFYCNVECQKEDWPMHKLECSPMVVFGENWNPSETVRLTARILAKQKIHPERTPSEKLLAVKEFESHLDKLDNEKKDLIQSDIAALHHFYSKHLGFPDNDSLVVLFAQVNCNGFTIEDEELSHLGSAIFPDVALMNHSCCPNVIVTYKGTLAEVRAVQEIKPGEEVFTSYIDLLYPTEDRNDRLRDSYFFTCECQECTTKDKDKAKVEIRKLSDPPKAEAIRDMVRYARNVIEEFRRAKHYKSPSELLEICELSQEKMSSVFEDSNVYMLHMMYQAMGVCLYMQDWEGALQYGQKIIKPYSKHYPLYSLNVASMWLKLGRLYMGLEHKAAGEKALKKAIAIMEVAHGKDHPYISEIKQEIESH

Row | deltaTm [1] | deltaTm [2] | IC50 [3] | deltaTm [4] | deltaTm [5] | logD [6] | solubility kinetic [7] | inhibition [8] | pKa [9] | SMILES
1 | -0.2 K | 0.2 K | 18 µM | 0 K |  |  |  |  |  | CCCNC(=O)c1ccc2c(c1)NC(=O)CC(C)N2C(=O)c1cccs1 (configuration not stated)
2 |  |  | 2.33 µM |  | 5.6 K | 2.1 | 231 µg/mL (≈ 531 µM) |  |  | C[C@H]1CC(=O)Nc2cc(C(=O)NCCC3CC3)ccc2N1C(=O)N1CCC(F)(F)CC1
3 | -0.2 K | 0.2 K | 24 µM | 0.2 K |  |  |  |  |  | CCCCCNC(=O)c1ccc2c(c1)NC(=O)CC(C)N2C(=O)c1ccccc1F (configuration not stated)
4 |  |  | > 100 µM |  |  |  |  | inactive |  | C[C@@H]1CC(=O)Nc2cc(C(=O)N(C)CCC3CC3)ccc2N1C(=O)N1CC2CC2C1 (some centres not stated)
5 | 0 K | 0.7 K | 12 µM | 0 K | 2.4 K |  |  |  |  | CCCCNC(=O)c1ccc2c(c1)NC(=O)CC(C)N2C(=O)c1ccccc1F (configuration not stated)
6 |  |  | 0.0542 µM |  | 8.46 K | 1.4 | > 414 µg/mL |  | 8.8 | C[C@H]1CC(=O)Nc2cc(C(=O)NCCC3CC3)ccc2N1C(=O)N1CCCNCC1
7 |  |  | 0.832 µM |  | 5.91 K | 1.4 | 330 µg/mL |  |  | C[C@H]1CC(=O)Nc2cc(C(=O)NCCC3CC3)ccc2N1C(=O)N1CC[C@@H](N)C1.Cl
8 |  |  | 1.97 µM |  | 3.9 K | 2.1 | 95.5 µg/mL (≈ 244 µM) |  |  | CC1CC(=O)Nc2cc(C(=O)NCCC3CC3)ccc2N1C(=O)c1ccccc1 (racemic)
9 | 0.2 K | 0.2 K | 22 µM | 0.2 K |  |  |  |  |  | CCCCCNC(=O)c1ccc2c(c1)NC(=O)CC(C)N2C(=O)c1ccc(C)cc1 (configuration not stated)
10 |  |  | 1.08 µM |  | 5.63 K | 1.5 | 254 µg/mL (≈ 573 µM) |  |  | C[C@H]1CC(=O)Nc2cc(C(=O)NCCC3CC3)ccc2N1C(=O)N1CCN(CCO)CC1
11 |  |  | 2.53 µM |  | 5.15 K |  |  |  |  | C[C@@H]1CC(=O)Nc2cc(C(=O)NCCC3CC3)ccc2N1C(=O)N1CC2CC2C1 (some centres not stated)
12 |  |  |  |  |  | 1.4 | 320 µg/mL (≈ 775 µM) |  |  | C[C@@H]1CC(=O)Nc2cc(C(=O)NCCC3CC3)ccc2N1C(=O)N1CCC(N)CC1
13 |  |  | 0.493 µM |  | 6.1 K | 1.3 | 257 µg/mL (≈ 602 µM) |  |  | C[C@H]1CC(=O)Nc2cc(C(=O)NCCC3CC3)ccc2N1C(=O)N(C)C1CCNCC1
14 |  |  | 0.259 µM |  | 7.56 K | 1.4 | 294 µg/mL |  |  | C[C@H]1CC(=O)Nc2cc(C(=O)NCCC3CC3)ccc2N1C(=O)N1CC[C@H](N)C1.Cl
15 |  |  | 0.252 µM |  | 7.42 K | 1.4 | 374 µg/mL (≈ 936 µM) |  |  | C[C@H]1CC(=O)Nc2cc(C(=O)NCCC3CC3)ccc2N1C(=O)N1CCNCC1
16 | -0.2 K | 0.4 K | 18 µM | 0.2 K |  |  |  |  |  | CCCCNC(=O)c1ccc2c(c1)NC(=O)CC(C)N2C(=O)CCC1CCCC1 (configuration not stated)
17 |  |  | 1.51 µM |  | 5.26 K | 2.2 |  |  |  | C[C@H]1CC(=O)Nc2cc(C(=O)NCCC3CC3)ccc2N1C(=O)N1CCN(CC(F)(F)F)CC1
18 | 0 K | 0 K |  | 0.2 K |  |  |  |  |  | CCCCNC(=O)c1ccc2c(c1)NC(=O)CC(C)N2C(=O)c1cccc(F)c1 (configuration not stated)
19 |  |  | 1.03 µM |  | 5.63 K | 2.2 | 312 µg/mL (≈ 631 µM) |  |  | C[C@H]1CC(=O)Nc2cc(C(=O)NCCC3CC3)ccc2N1C(=O)N1CCC(NCC(F)(F)F)CC1
20 |  |  | 0.396 µM |  | 6.77 K | 1.3 | 252 µg/mL (≈ 609 µM) |  |  | C[C@H]1CC(=O)Nc2cc(C(=O)NCCC3CC3)ccc2N1C(=O)NC1CCNCC1
21 |  |  | 5.56 µM |  | 3.34 K | 2.4 | 345 µg/mL (≈ 677 µM) |  |  | C[C@H]1CC(=O)Nc2cc(C(=O)NCCC3CC3)ccc2N1C(=O)N(C)C1CCN(CC(F)(F)F)CC1
22 | -0.1 K | 0 K | 27 µM | 0.1 K |  |  |  |  |  | CCCCCNC(=O)c1ccc2c(c1)NC(=O)CC(C)N2C(=O)C1CCCC1 (configuration not stated)
23 |  |  |  |  |  | 1.4 | 318 µg/mL (≈ 768 µM) |  |  | C[C@H]1CC(=O)Nc2cc(C(=O)NCCC3CC3)ccc2N1C(=O)N1CCC(N)CC1
24 |  |  | 0.459 µM |  | 7.34 K | 1.7 | > 428 µg/mL |  |  | CCN1CCN(C(=O)N2c3ccc(C(=O)NCCC4CC4)cc3NC(=O)C[C@@H]2C)CC1
25 |  |  | 0.763 µM |  | 6.16 K | 2 | 294 µg/mL (≈ 700 µM) |  |  | C[C@H]1CC(=O)Nc2cc(C(=O)NCCC3CC3)ccc2N1C(=O)N1CCC(F)(F)C1
26 |  |  | 0.177 µM |  | 8.2 K | 1.5 | > 456 µg/mL |  |  | CCN1CCC(N(C)C(=O)N2c3ccc(C(=O)NCCC4CC4)cc3NC(=O)C[C@@H]2C)CC1
27 |  |  | 2.64 µM |  | 3.9 K |  |  |  |  | C[C@H]1CC(=O)Nc2cc(C(=O)N(C)CCC3CC3)ccc2N1C(=O)N1CC2CC2C1 (some centres not stated)
28 |  |  | 1.85 µM |  | 4.77 K | 2.4 | 87.5 µg/mL (≈ 216 µM) |  |  | CC1CC(=O)Nc2cc(C(=O)NCCC3CCC3)ccc2N1C(=O)c1ccccc1 (racemic)
